Measured values: ChEMBL document CHEMBL4251600, “Bioactive products from singlet oxygen photooxygenation of cannabinoids” (Eur J Med Chem, 2018)
In brackets after ≈: the same amount, converted by molar mass. Activity calls are given as the source filed them. No cut-off for these calls is given here.

Assays:
[1] = tested on: Cryptococcus neoformans; experiment: Antifungal activity against Cryptococcus neoformans by alamar blue assay; type: functional, organism-based; settings: for IC50: read-out: IC50
[2] = tested on: Nakaseomyces glabratus; experiment: Antifungal activity against Candida glabrata by modified CLSI based method; type: functional, organism-based
[3] = tested on: Staphylococcus aureus; experiment: Antimicrobial activity against Staphylococcus aureus by modified CLSI based method; type: functional, organism-based; settings: for IC50: read-out: IC50
[4] = tested on: Pichia kudriavzevii; experiment: Antifungal activity against Candida krusei by modified CLSI based method; type: functional, organism-based
[5] = tested on: Staphylococcus aureus; experiment: Antimicrobial activity against methicillin-resistant Staphylococcus aureus by modified CLSI based method; type: functional, organism-based
[6] = tested on: Plasmodium falciparum; experiment: Antiplasmodial activity against chloroquine-resistant Plasmodium falciparum W2 infected in red blood cells incubated for 72 hrs by parasite LDH release based colorimetric assay; type: functional, organism-based; settings: W2, 72 h
[7] = tested on: Plasmodium falciparum; experiment: Antiplasmodial activity against chloroquine-sensitive Plasmodium falciparum D6 infected in red blood cells incubated for 72 hrs by parasite LDH release based colorimetric assay; type: functional, organism-based; settings: D6, 72 h
[8] = tested on: Leishmania donovani; experiment: Antileishmanial activity against Leishmania donovani promastigotes incubated for 48 hrs by alamar blue assay; type: functional, organism-based; settings: Leishmania donovani, 48 h; for IC90: read-out: IC90; for IC50: read-out: IC50
[9] = target: T1, Cannabinoid receptor 2 (Homo sapiens, UniProt P34972); experiment: Agonist activity at recombinant human full length CB2 receptor expressed in HEK293 cell membranes at 100 uM after 2 hrs by [35S]GTP-gammaS binding assay relative to CP-55,940; type: functional
[10] = target: T2, Cannabinoid receptor 1 (Homo sapiens, UniProt P21554); experiment: Displacement of [3H]CP-55,940 from recombinant human full length CB1 receptor expressed in HEK293 cell membranes after 90 mins by topcount method
[11] = target: T1, Cannabinoid receptor 2; experiment: Displacement of [3H]CP-55,940 from recombinant human full length CB2 receptor expressed in HEK293 cell membranes after 90 mins by topcount method
[12] = target: T2, Cannabinoid receptor 1; experiment: Agonist activity at recombinant human full length CB1 receptor expressed in HEK293 cell membranes at 100 uM after 2 hrs by [35S]GTP-gammaS binding assay relative to CP-55,940; type: functional
[13] = target: T1, Cannabinoid receptor 2; experiment: Agonist activity at recombinant human full length CB2 receptor expressed in HEK293 cell membranes after 2 hrs by [35S]GTP-gammaS binding assay; type: functional
How it was run: (§1)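 Membranes (20 µg/well) from HEK293 cells stably transfected with human CB1 or CB2 cDNA were incubated with test compound and 0.5 nM [35S]-GTP-γS. Buffer: 50 mM Tris-HCl, 0.2 mM EGTA, 9 mM MgCl2, 150 mM NaCl, 50 µM GDP, 1.4 mg/ml BSA. Incubation ran 2 h at 30°C and was stopped by vacuum filtration through GF/B filters with cold Tris-HCl. Nonspecific binding was taken with 40 µM GTP-γS.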

[14] = target: T2, Cannabinoid receptor 1; experiment: Agonist activity at recombinant human full length CB1 receptor expressed in HEK293 cell membranes after 2 hrs by [35S]GTP-gammaS binding assay; type: functional; how it was run: as §1
[15] = Cryptococcus neoformans, read-out: MIC
[16] = Staphylococcus aureus, read-out: MIC
[17] = Staphylococcus aureus, read-out: IC50

T2 sequence (P21554 whole entry): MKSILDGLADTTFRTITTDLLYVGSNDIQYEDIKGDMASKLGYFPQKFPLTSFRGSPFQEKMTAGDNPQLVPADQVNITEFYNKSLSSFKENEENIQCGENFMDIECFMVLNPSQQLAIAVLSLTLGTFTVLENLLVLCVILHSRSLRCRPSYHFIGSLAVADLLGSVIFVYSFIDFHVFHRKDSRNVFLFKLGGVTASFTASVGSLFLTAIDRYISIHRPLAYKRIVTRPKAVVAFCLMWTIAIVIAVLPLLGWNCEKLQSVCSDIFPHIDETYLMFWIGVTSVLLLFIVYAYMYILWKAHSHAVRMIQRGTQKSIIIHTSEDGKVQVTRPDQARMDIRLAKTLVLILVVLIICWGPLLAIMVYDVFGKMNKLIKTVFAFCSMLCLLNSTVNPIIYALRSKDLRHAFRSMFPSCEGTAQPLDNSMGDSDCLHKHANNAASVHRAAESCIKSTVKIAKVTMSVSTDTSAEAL
T1 sequence (P34972 whole entry): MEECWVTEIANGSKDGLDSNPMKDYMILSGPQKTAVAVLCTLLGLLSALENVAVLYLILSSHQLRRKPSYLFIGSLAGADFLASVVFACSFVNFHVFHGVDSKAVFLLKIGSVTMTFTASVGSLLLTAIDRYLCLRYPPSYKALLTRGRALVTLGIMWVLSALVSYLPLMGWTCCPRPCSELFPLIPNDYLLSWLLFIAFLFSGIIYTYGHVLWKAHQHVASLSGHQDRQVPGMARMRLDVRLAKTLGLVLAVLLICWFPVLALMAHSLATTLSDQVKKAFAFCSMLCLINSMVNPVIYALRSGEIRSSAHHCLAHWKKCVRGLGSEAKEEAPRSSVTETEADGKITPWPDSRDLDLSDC

CCCCCc1cc2c(c(OS(=O)(=O)c3ccc(C)cc3)c1)[C@H]1[C@@H](CC=C(C)[C@@H]1O)C(C)(C)O2
MIC [1]: inactive | MIC [2]: inactive | MIC [3]: inactive | MIC [4]: inactive | MIC [5]: inactive

C=C1C[C@H]2c3c(O)cc(CCCCC)cc3OC(C)(C)[C@@H]2C[C@H]1O
MIC [1]: inactive | IC50 ([1]; Cryptococcus neoformans): 8.34 µg/mL (≈ 25.2 µM) | IC50 [2]: Not Active | MIC [2]: inactive | MIC [3]: inactive | IC50 ([3]; Staphylococcus aureus): 10.7 µg/mL (≈ 32.4 µM) | IC50 [6]: 1.7 µg/mL (≈ 5.14 µM) | IC50 [4]: Not Active | MIC [4]: inactive | IC50 [5]: Not Active | MIC [5]: inactive | IC50 [7]: 2.4 µg/mL (≈ 7.26 µM)

N=C(N)c1ccc(OCCCCCOc2ccc(C(=N)N)cc2)cc1 [PENTAMIDINE]
IC90 [8]: 2 µg/mL (≈ 5.87 µM)

CCCCCc1cc(O)c2c(c1)OC(C)(C)C1=C2C(O)C(C)(OC)CC1 (stereo not given)
IC50 [8]: 35 µg/mL (≈ 97.1 µM) | IC90 [8]: > 40 µg/mL | Emax [9]: 40% | IC50 [10]: 1080 nM | Ki [10]: 538 nM | IC50 [11]: 599 nM | Ki [11]: 300 nM | Emax [12]: 20%

C=C1C[C@H]2C3=C(OC(C)(C)[C@@H]2C[C@H]1O)C(=O)C(CCCCC)=CC3=O
IC50 [8]: 0.6 µg/mL (≈ 1.74 µM) | IC90 [8]: 1.3 µg/mL (≈ 3.77 µM) | IC50 ([1]; Cryptococcus neoformans): 1.84 µg/mL (≈ 5.34 µM) | MIC [1, 15]: 5 µg/mL (≈ 14.5 µM) | IC50 [2]: Not Active | MIC [2]: inactive | IC50 ([3]; Staphylococcus aureus): 2.03 µg/mL (≈ 5.89 µM) | MIC [3, 16]: 2.5 µg/mL (≈ 7.26 µM) | IC50 [4]: Not Active | MIC [4]: inactive | MIC ([5]; Staphylococcus aureus): 10 µg/mL (≈ 29 µM) | IC50 [5, 17]: 5.53 µg/mL (≈ 16.1 µM)

CCCCCc1cc(OC(C)=O)c2c(c1)OC(C)(C)C1=C2C2OC2(C)CC1 (stereo not given)
IC50 [10]: 573 nM | Ki [10]: 286 nM | IC50 [11]: 927 nM | Ki [11]: 464 nM

CCCCCC1=CC(=O)C2=C(OC(C)(C)[C@@H]3C=CC(C)(OO)C[C@@H]23)C1=O (stereo not given in full)
IC50 [8]: 0.7 µg/mL (≈ 1.94 µM) | IC90 [8]: 1.2 µg/mL (≈ 3.33 µM) | IC50 ([1]; Cryptococcus neoformans): 0.93 µg/mL (≈ 2.58 µM) | MIC [1, 15]: 2.5 µg/mL (≈ 6.94 µM) | MIC ([2]; Nakaseomyces glabratus): 10 µg/mL (≈ 27.7 µM) | IC50 ([2]; Nakaseomyces glabratus, read-out: IC50): 6.54 µg/mL (≈ 18.1 µM) | IC50 ([3]; Staphylococcus aureus): 1.3 µg/mL (≈ 3.61 µM) | MIC [3, 16]: 2.5 µg/mL (≈ 6.94 µM) | MIC ([4]; Pichia kudriavzevii): 10 µg/mL (≈ 27.7 µM) | IC50 ([4]; Pichia kudriavzevii, read-out: IC50): 5.77 µg/mL (≈ 16 µM) | MIC ([5]; Staphylococcus aureus): 5 µg/mL (≈ 13.9 µM) | IC50 [5, 17]: 2.63 µg/mL (≈ 7.3 µM)

CCCCCc1cc(OC(C)=O)c2c(c1)OC(C)(C)[C@@H]1CC=C(C)C[C@@H]21
IC50 [13]: 518 nM | Ki [13]: 259 nM | IC50 [14]: 87 nM | Ki [14]: 43 nM | IC50 [10]: 88 nM | Ki [10]: 44 nM | IC50 [11]: 316 nM | Ki [11]: 158 nM

CCCCCc1cc2c(c(OS(=O)(=O)c3ccc(C)cc3)c1)[C@@H]1[C@H](O)C(C)=CC[C@H]1C(C)(C)O2
IC50 [10]: 1280 nM | Ki [10]: 642 nM | IC50 [11]: 1110 nM | Ki [11]: 552 nM

CCCCCc1cc2c(c(OS(=O)(=O)c3ccc(C)cc3)c1)[C@H]1[C@@H](CC=C(C)[C@@H]1OO)C(C)(C)O2
IC50 [10]: 1020 nM | Ki [10]: 512 nM | IC50 [11]: 851 nM | Ki [11]: 426 nM

C[C@@H]1[C@H](O)[C@@H](C)/C=C/C=C/C=C/C=C/C=C/C=C/C=C/[C@H](O[C@@H]2O[C@H](C)[C@@H](O)[C@H](N)[C@@H]2O)C[C@@H]2O[C@](O)(C[C@@H](O)C[C@@H](O)[C@H](O)CC[C@@H](O)C[C@@H](O)CC(=O)O[C@H]1C)C[C@H](O)[C@H]2C(=O)O [AMPHOTERICIN B]
IC50 [8]: 0.16 µg/mL (≈ 0.173 µM) | IC90 [8]: 0.33 µg/mL (≈ 0.357 µM) | IC50 ([1]; Cryptococcus neoformans): 1.36 µg/mL (≈ 1.47 µM) | MIC [1, 15]: 2.5 µg/mL (≈ 2.71 µM)

CCCCCc1cc(O)c2c(c1)OC(C)(C)[C@@H]1C=C[C@@](C)(O)C[C@@H]21
IC50 [13]: 11400 nM | Ki [13]: 5700 nM | IC50 [14]: 387 nM | Ki [14]: 193 nM | IC50 [10]: 930 nM | Ki [10]: 470 nM | IC50 [11]: 19 nM | Ki [11]: 9.5 nM

C=C1C[C@H]2c3c(cc(CCCCC)cc3OS(=O)(=O)c3ccc(C)cc3)OC(C)(C)[C@@H]2CC1OO (stereo not given in full)
IC50 [10]: 5700 nM | Ki [10]: 2850 nM | IC50 [11]: 2060 nM | Ki [11]: 1030 nM

CCCCCc1cc2c(c(OS(=O)(=O)c3ccc(C)cc3)c1)[C@@H]1CC(C)(OO)C=C[C@H]1C(C)(C)O2 (stereo not given in full)
IC50 [13]: 1750 nM | Ki [13]: 876 nM | IC50 [14]: 97 nM | Ki [14]: 48 nM | Emax [9]: 90% | IC50 [10]: 275 nM | Ki [10]: 137 nM | IC50 [11]: 421 nM | Ki [11]: 211 nM | Emax [12]: 20%

CCCCCc1cc2c(c(OS(=O)(=O)c3ccc(C)cc3)c1)C1=C(CC[C@](C)(O)[C@H]1OCC)C(C)(C)O2
IC50 [8]: 4.5 µg/mL (≈ 8.51 µM) | IC90 [8]: 22 µg/mL (≈ 41.6 µM) | IC50 [6]: 1.8 µg/mL (≈ 3.4 µM) | IC50 [7]: 2.2 µg/mL (≈ 4.16 µM)

C[C@@H]1CC[C@H]2[C@@H](C)C(=O)O[C@@H]3O[C@@]4(C)CC[C@@H]1[C@]32OO4 [ARTEMISININ]
IC50 [6]: 0.014 µg/mL (≈ 0.0496 µM)

C=C1C[C@H]2C3=C(OC(C)(C)[C@@H]2CC1OO)C(=O)C(CCCCC)=CC3=O (stereo in doubt; 25)
MIC [2]: inactive | MIC [4]: inactive

CCCCCc1cc(O)c2c(c1)OC(C)(C)C1=C2C(OC(C)=O)C(C)(OC)CC1 (stereo not given)
IC50 [10]: 2800 nM | Ki [10]: 1400 nM | IC50 [11]: 1980 nM | Ki [11]: 990 nM | IC50 [6]: 3 µg/mL (≈ 7.45 µM) | IC50 [7]: 3.3 µg/mL (≈ 8.2 µM)

CCCCCc1cc(O)c2c(c1)OC(C)(C)C1=C2C(OCC)C(C)(O)CC1 (stereo not given)
IC50 [8]: 3 µg/mL (≈ 8.01 µM) | IC90 [8]: 6 µg/mL (≈ 16 µM) | MIC [1]: inactive | IC50 ([1]; Cryptococcus neoformans): 4.57 µg/mL (≈ 12.2 µM) | IC50 [2]: Not Active | MIC [2]: inactive | MIC [3]: inactive | IC50 ([3]; Staphylococcus aureus): 4.86 µg/mL (≈ 13 µM) | IC50 [6]: 3.7 µg/mL (≈ 9.88 µM) | IC50 [4]: Not Active | MIC [4]: inactive | MIC [5]: inactive | IC50 [5, 17]: 17.1 µg/mL (≈ 45.6 µM) | IC50 [7]: 3.6 µg/mL (≈ 9.61 µM)

C=C1CC[C@@H]2[C@H](c3c(cc(CCCCC)cc3OS(=O)(=O)c3ccc(C)cc3)OC2(C)C)[C@@H]1OO
IC50 [8]: 3.1 µg/mL (≈ 6.19 µM) | IC90 [8]: 6.5 µg/mL (≈ 13 µM)

C=C1C[C@H]2C3=C(OC(C)(C)[C@@H]2CC1OO)C(=O)C(CCCCC)=CC3=O (stereo in doubt; 26)
MIC [2]: inactive | MIC [4]: inactive | MIC [5]: inactive

CCCCCc1cc(OC(C)=O)c2c(c1)OC(C)(C)C1=C2C(O)C(C)(O)CC1 (stereo not given)
IC50 [6]: 3.2 µg/mL (≈ 8.24 µM) | IC50 [7]: 4.5 µg/mL (≈ 11.6 µM)
